Results taken from ChEMBL document CHEMBL3085745, “Plakinamine M, a steroidal alkaloid from the marine sponge Corticium sp” (2013).
≈ marks a conversion by molar mass, not a printed value. Calls of active or inactive are those of the source. The calls are words filed in the database; no cut-off is given here.

Columns and labels:
[1] = tested on: Mycobacterium tuberculosis; assay: Antimycobacterial activity against Mycobacterium tuberculosis H37Ra ATCC 25177 after 4 days by MTT assay; format: functional; settings: H37Ra ATCC 25177, 96 h
Procedure, shortened: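 Inoculum from a frozen bacterial pellet diluted into fresh medium to a final 5×10⁵ CFU/mL, dispensed onto compound in quadruplicate wells. DMSO-only wells served as negative control and rifampicin at 250 ng/mL as positive control. Incubated 4 days at 37 °C, then MTT added for a further 12 h. After subtracting media-only blanks, % inhibition = (1 − Σtest/Σcontrol)×100.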

Staphylococcus aureus = assay: Antibacterial activity against Staphylococcus aureus at 50 ug/mL; format: functional, organism-based
Candida albicans = assay: Antifungal activity against Candida albicans at 50 ug/mL; format: functional, organism-based
Escherichia coli = assay: Antibacterial activity against Escherichia coli at 50 ug/mL; format: functional, organism-based
Bacillus subtilis = assay: Antibacterial activity against Bacillus subtilis at 50 ug/mL; format: functional, organism-based

Row | SMILES | MIC [1] [mg/L] | Activity (Staphylococcus aureus) | Activity (Candida albicans) | Activity (Escherichia coli) | Activity (Bacillus subtilis)
1 | CC(C)/C(=C\C[C@@H](C)[C@H]1CC[C@H]2C3=CC[C@H]4C[C@H](N(C)C)CC[C@]4(C)[C@H]3CC[C@]12C)CCN(C)C | 3.6 (≈ 7.46 µM) | inactive | Active | inactive | inactive
2 | CC(C)/C(=C\C[C@@H](C)[C@H]1CC[C@H]2C3=CC[C@H]4C[C@H](N(C)C)[C@@H](O)C[C@]4(C)[C@H]3CC[C@]12C)CCN(C)C | 15.8 (≈ 31.7 µM) | inactive | Active | inactive | inactive
